Experimental data from ChEMBL document CHEMBL1135820, “A sorbitol dehydrogenase inhibitor of exceptional in vivo potency with a long duration of action: 1-(R)-[4-[4-(4,6-dimethyl[1,3,5]triazin-2-yl)- 2R,6S-dimethylpiperazin-1-yl]pyrimidin-2-yl]ethanol” (J Med Chem, 2002).

Key:
Rattus norvegicus [1] = experiment: Concentration required for […] inhibition of lower sciatic nerve fructose that became elevated in diabetic nerve in streptozotocin diabetic in vivo rat model; assay type: functional
Sorbitol dehydrogenase [2] = molecular target: T1, Sorbitol dehydrogenase (Homo sapiens, UniProt Q00796); experiment: Concentration required for 50% for in vitro activity against human SDH (sorbitol dehydrogenase)
T1 sequence (Q00796 whole entry): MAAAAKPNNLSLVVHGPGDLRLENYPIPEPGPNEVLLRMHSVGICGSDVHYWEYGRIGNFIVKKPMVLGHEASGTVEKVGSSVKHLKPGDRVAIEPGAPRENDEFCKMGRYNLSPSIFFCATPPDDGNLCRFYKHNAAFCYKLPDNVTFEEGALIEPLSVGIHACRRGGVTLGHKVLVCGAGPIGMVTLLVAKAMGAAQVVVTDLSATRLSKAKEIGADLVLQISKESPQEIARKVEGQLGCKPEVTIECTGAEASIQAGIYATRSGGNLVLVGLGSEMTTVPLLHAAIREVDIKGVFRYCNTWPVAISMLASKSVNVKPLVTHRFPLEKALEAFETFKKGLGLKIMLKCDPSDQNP

Sorbitol dehydrogenase [3] = molecular target: T2, Sorbitol dehydrogenase (Rattus norvegicus, UniProt P27867); experiment: Concentration required for 50% in vitro activity against rat SDH (sorbitol dehydrogenase)
T2 sequence (P27867 whole entry): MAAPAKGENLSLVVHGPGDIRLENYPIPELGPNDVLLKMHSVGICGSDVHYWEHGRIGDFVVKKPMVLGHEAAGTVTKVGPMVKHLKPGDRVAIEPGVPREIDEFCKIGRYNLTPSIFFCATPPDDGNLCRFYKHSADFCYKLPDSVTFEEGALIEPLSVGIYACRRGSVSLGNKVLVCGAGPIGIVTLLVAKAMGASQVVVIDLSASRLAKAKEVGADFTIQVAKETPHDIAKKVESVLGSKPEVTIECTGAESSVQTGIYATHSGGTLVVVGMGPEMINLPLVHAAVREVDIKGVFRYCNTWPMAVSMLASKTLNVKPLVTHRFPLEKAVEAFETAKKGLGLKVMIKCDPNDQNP

Rattus norvegicus [4] = species on record: Rattus norvegicus; experiment: % Ability to inhibit lower sciatic nerve fructose that became elevated in diabetic nerve in streptozotocin diabetic rat model at 0.05 mpk; assay type: functional
Method in brief: (§1)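 Chronically diabetic rats were dosed at 0.05 or 1 mg/kg in a chronic test. Sciatic nerve fructose was measured and reported as percent inhibition of the diabetes-induced fructose elevation in sciatic nerve.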

Rattus norvegicus [5] = experiment: % Ability to inhibit lower sciatic nerve fructose that became elevated in diabetic nerve in streptozotocin diabetic rat model at 1 mg/kg; assay type: functional; method in brief: as §1
[6] = pKa value was reported; assay type: physicochemical
Sorbitol dehydrogenase [7] = molecular target: T1, Sorbitol dehydrogenase; experiment: Concentration required for 50% in vitro activity against human SDH (sorbitol dehydrogenase)
[8] = molecular target: T3, Sorbitol dehydrogenase (Rattus norvegicus) (UniProt P27867)
T3 sequence (whole entry): T2 sequence (P27867 whole entry)

[9] = molecular target: T3, Sorbitol dehydrogenase (Rattus norvegicus); experiment: In vitro inhibitory activity against rat sorbitol dehydrogenase and concentration that cause 90% inhibition was reported

IC50 (Sorbitol dehydrogenase [2])	IC50 (Sorbitol dehydrogenase [3])	Structure (SMILES)	ED90 (Rattus norvegicus [1])	further results
7 nM	10 nM	C[C@@H]1CN(c2ncnc(-c3ccccc3)n2)C[C@H](C)N1c1ccnc([C@@H](C)O)n1	1 mg/kg	
13 nM	11 nM	Cc1cn(-c2nccc(N3C[C@@H](C)N(c4ccnc([C@@H](C)O)n4)[C@@H](C)C3)n2)cn1	1 mg/kg	
7 nM	5 nM	Cc1ncnc(N2C[C@@H](C)N(c3ccnc([C@@H](C)O)n3)[C@@H](C)C2)n1	0.3 mg/kg	
43 nM	39 nM	Cc1nc(-c2ccccc2)nc(N2C[C@@H](C)N(c3ccnc([C@@H](C)O)n3)[C@@H](C)C2)n1		Ability (Rattus norvegicus [1]): 81%

More lines, now with the values behind:

Structure (SMILES)	IC50 (Sorbitol dehydrogenase [2])	IC50 (Sorbitol dehydrogenase [3])	ED90 (Rattus norvegicus [1])	further results
Cc1nc(C)nc(N2C[C@@H](C)N(c3ccnc([C@@H](C)O)n3)[C@@H](C)C2)n1 (stereo in doubt; 16a)	16 nM	9 nM		Ability (Rattus norvegicus [4]): 56%
Cc1nc(CO)nc(N2C[C@@H](C)N(c3ccnc([C@@H](C)O)n3)[C@@H](C)C2)n1		20 nM		Ability (Rattus norvegicus [5]): 65%
Cc1nc(C)nc(N2C[C@@H](C)N(c3ccnc([C@@H](C)O)n3)[C@@H](C)C2)n1 (stereo in doubt; 16) [listing 1 of 2 here]	5 nM	4 nM	0.05 mg/kg	pKa [6]: 6.2
C[C@H](O)c1nccc(N2C[C@@H](C)N(c3ccnc([C@@H](C)O)n3)[C@@H](C)C2)n1		11 nM	2 mg/kg	pKa [6]: 6.8; IC50 (Sorbitol dehydrogenase [7]): 10 nM; IC90 [8]: 31 nM
Cc1cn(-c2nccc(N3C[C@@H](C)N(c4ccnc([C@@H](C)O)n4)[C@@H](C)C3)n2)c(C)n1	4 nM	7 nM	1 mg/kg	
C[C@H](O)c1nccc(N2[C@H](C)CN(c3ccnc(N4CCN(C)CC4)n3)C[C@@H]2C)n1		32 nM		
Cc1nc(C)nc(N2C[C@@H](C)N(c3ccnc([C@@H](C)O)n3)[C@@H](C)C2)n1 (stereo in doubt; 16) [listing 2 of 2 here]				IC90 [9]: 10 nM
C[C@@H]1CN(c2ccnc(N3CCN(C)CC3)n2)C[C@H](C)N1c1ccnc([C@@H](C)O)n1	4 nM	6 nM	1 mg/kg	
